Rows were chosen to be rich in hits. Some 2.6% of all compounds tested hit in one or more screens of this group.
Platelet DG rel = modulates dense granule release in human platelets; 300,000 tested, 0.22% active; human platelet-rich plasma, SFLLRN dense granule ATP release, luminescence; inhibition, %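 (compounds screened at 7.5 µM in platelet-rich plasma)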;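 active means mean replicate score, as percent of positive control, at or above 50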
SENP8 block-1 = inhibitors of human SENP8 protease; 330,000 tested, 1.2% active; inhibition, % at 10 µM; purified SENP8, Z-RLRGG-aminoluciferin cleavage, luminescence; in the data active means inhibition above about 50%
Target sequence (Q96LD8 whole entry, looked up): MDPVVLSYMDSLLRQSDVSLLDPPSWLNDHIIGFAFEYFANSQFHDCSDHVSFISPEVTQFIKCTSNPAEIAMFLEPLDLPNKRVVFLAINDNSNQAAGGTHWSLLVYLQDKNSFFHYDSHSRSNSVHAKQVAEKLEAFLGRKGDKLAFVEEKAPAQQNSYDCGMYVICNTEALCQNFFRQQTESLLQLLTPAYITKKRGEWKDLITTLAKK
SENP6 block = blocks the human protease SENP6. Q9GZR1. Recombinant SENP6 catalytic domain, aminoluciferin luminescence. inhibition, % at 10 µM. 330,000 tested, 1.8% active;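 active means inhibition above about 50% at the single tested dose, limit read from the data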;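 further: plate controls were DMSO wells with enzyme for no effect and DMSO wells lacking enzyme for full effect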
SENP7 inh = blocks the human protease SENP7 | Q9BQF6 | recombinant SENP7, Z-RLRGG-aminoluciferin luminescence, 40 min | inhibition, % at 5 µM | 330,000 tested, 1.5% active | AID 434973;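 active means inhibition above about 50% at the single test dose, limit read from the data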;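 further: plate controls were DMSO with enzyme for no effect and no enzyme buffer wells for full effect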
Target sequence (Q9BQF6 706-1050 limits assumed): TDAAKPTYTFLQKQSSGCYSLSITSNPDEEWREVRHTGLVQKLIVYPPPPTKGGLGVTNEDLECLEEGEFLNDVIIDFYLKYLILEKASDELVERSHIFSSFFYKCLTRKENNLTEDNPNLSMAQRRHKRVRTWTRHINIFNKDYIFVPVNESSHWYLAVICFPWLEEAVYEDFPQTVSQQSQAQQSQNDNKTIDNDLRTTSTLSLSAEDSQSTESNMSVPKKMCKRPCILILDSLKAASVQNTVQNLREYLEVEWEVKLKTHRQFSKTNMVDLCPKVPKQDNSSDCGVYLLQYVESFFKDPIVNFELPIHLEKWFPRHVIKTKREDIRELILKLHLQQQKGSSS
SENP8 block-2 = blocks human SENP8 cleavage of Nedd8 substrate; recombinant SENP8, Nedd8 substrate fluorescence; inhibition, % at 20 µM; 360,000 tested, 0.64% active; AID 602440; in the data active means inhibition mostly above about 40%, no sharp cut-off; inactive means mostly below about 27%
SENP1 inh = blocks the human SENP1 SUMO protease catalytic domain; recombinant SENP1 catalytic domain, CyPet-SUMO1-YPet FRET cleavage; inhibition, % at 10 µM; 360,000 tested, 0.21% active; AID 624204;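 active means inhibition at least 30% at 10 µM, raw YFP signal under a set limit, fluorescence ratio 0.5 to 1.5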;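 further: 0% = enzyme with DMSO and 100% = no enzyme wells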
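material = recombinant human SENP1 catalytic domain, His6-tagged | quantity = 20 pM enzyme | reagent = 25 nM SUMO1 FRET substrate | compound dosing = 10 µM single point, 0.5% DMSO | timing = 50 min enzyme reaction, room temperature, light-protected | detection = FRET, CFP and YFP emission | control set = no-enzyme low, enzyme-DMSO high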
The depositor's hits bear a star; ? = inconclusive; / = not tested or not shown.

SMILES	Platelet DG rel	SENP8 block-1	SENP6 block	SENP7 inh	SENP8 block-2	SENP1 inh
Cc1cc(C)c(S(=O)(=O)/N=C2\C=C(NS(=O)(=O)c3ccccc3)C(=O)c3ccccc32)c(C)c1	6	20	33	6	73*	2
Cc1cc(Cl)ccc1OCc1cn2cccnc2n1	14	-9	0	-5	-437	-2
O=C(/C=C/c1ccc(OC(F)F)cc1)Nc1cccc(S(=O)(=O)N2CCOCC2)c1	-2	-3	-17	3	-10	1
CCCOc1ccc(N)cc1N	34	52*	-4	39	-44	-18
COc1cc(C)ccc1OCc1cc(C(=O)N2CCCCCCC2)no1	-5	-8	-6	9	-2	-1
CCOC(=O)C1=C(C)NC(=O)NC1	60*	-1	-6	3	22	1
Cc1cc(C(=O)Nc2ccc(Cl)c(S(=O)(=O)N3CCOCC3)c2)c2ccccc2n1	/	-4	2	1	1	-2
CN(C)c1ccc(NC(=O)c2ccc([N+](=O)[O-])cc2Cl)cc1	-3	-1	25	5	11	5
CC1(C2(O)CCCCC2)NCCc2ccccc21 (stereo not drawn)	/	8	2	2	8	2
CN(C)c1ccc(/C=C(\NC(=O)c2ccccc2)C(=O)NCCN2CCOCC2)cc1	9	2	-4	0	-50	5
O=C(N/N=C/c1sc(=O)n(-c2ccccc2)c1Cl)c1ccccc1	12	56*	83*	76*	-7	-12
CNC(=S)N=Nc1c(O)[nH]c2ccc(C(C)C)cc12	-8	/	/	/	44*	2
Cc1ccc(-c2nnc(/C=C/c3ccccc3)o2)cc1	4	42	76*	-2	-391	3
O=C(NCC(=O)N1CCN(c2ccccn2)CC1)c1ccc(Br)o1	13	0	-3	-1	-23	0
CCSc1nnc(NC(=O)c2ccccc2)s1	7	29	53*	40	-16	0
Cc1cc2ccccc2nc1-c1ccccc1F	/	/	/	/	0	0
O=c1cc(-c2ccc(O)c(O)c2)oc2cc(O[C@@H]3O[C@H](CO)[C@@H](O)[C@H](O)[C@H]3O)cc(O)c12	/	9	17	-4	27	34*
CCOC(=O)c1cc(-c2ccccc2)sc1NC(=O)c1ccc(OC)c(OC)c1	19	9	17	4	-441	-5
C[C@H](CO)N1C[C@H](C)[C@@H](CN(C)Cc2cncnc2)Oc2cc(Br)ccc2S1(=O)=O	/	/	/	/	8	0
O=C(Nc1ccc(-c2cn3ccccc3n2)cc1)c1cccs1	-1	39	49	52*	-30	0
Cc1ccc2[nH]c(O)c(N=Nc3nc4ccccc4s3)c2c1	12	-7	-23	0	10	35*
CC(=O)c1cccc(-c2ccnc3c2CC(C(=O)Nc2cccc(Oc4ccccc4)c2)O3)c1 (stereo not drawn)	/	/	/	/	13	-1
CC(C)OC(=O)c1ccc(COC(=O)c2cnccn2)cc1	-1	42	59*	69*	4	2
CCN(CC)CCNC(=O)c1ccc2c(c1NCCO)C(=O)c1ccccc1C2=O	4	24	37	37	88*	5
O=C(O)c1ccc2c(c1)C(=O)/C(=C\c1ccco1)C2=O	-1	0	8	6	17	31*
SMILES	Platelet DG rel	SENP8 block-1	SENP6 block	SENP7 inh	SENP8 block-2	SENP1 inh
CSc1ccc(/C=C/C(=O)N2CCN(c3ccccn3)CC2)cc1	-3	-4	-22	-5	-160	-1
Cc1cc(=O)c2c(o1)C(=O)c1occc1C2=O	/	/	/	/	75*	2
NS(=O)(=O)c1ccc(N/C=C\C(=O)c2ccc(F)cc2)cc1	26	64*	43	70*	-432	-55
CC(C)(C)C(=O)[C@@H]1[C@@H]2C(=O)N(c3ccc4c(c3)OCCO4)C(=O)[C@@H]2C2c3ccccc3C=CN21 (stereo partly drawn)	-9	14	24	10	60*	9
CCOC(=O)c1c2c(n(C)c1C)C(=O)C(=O)c1ccc(Br)cc1-2	0	93*	94*	97*	114*	2
COc1ccccc1C(=O)NCC(=O)NCc1cc(=O)n(C)c(=O)n1C	-1	1	-7	3	13	2
CCCOC(=O)CCCN1C(=O)/C(=C2\SC(=S)N(CCCC(=O)OCCC)C2=O)SC1=S	-1	3	-3	-11	38*	2
CC(NC(=O)C12CC3CC(CC(C3)C1)C2)C(=O)N/N=C/C1=C(N2CCOCC2)C(=C\c2cccc([N+](=O)[O-])c2)/CC1 (stereo not drawn)	-6	7	4	2	21	3
N#CC(C#N)=NNc1ccc(S(=O)(=O)N2CCCCC2)cc1	-1	3	17	-1	47*	2
CC12CCC(C/C1=N\N=C1\NC(=O)/C(=C\c3ccc(Cl)cc3)S1)C2(C)C (stereo not drawn)	2	-19	-6	-3	40*	3
COc1ccc(C(=O)O/N=C(\N)c2ccncc2)cc1OC	-7	-5	-6	3	24	1
COc1ccc(/C(O)=C2/C(=O)C(=O)N(c3ccccn3)C2c2ccc(F)cc2)cc1 (stereo not drawn)	3	8	-1	3	-39	2
O=[N+]([O-])c1cccc(N/N=C/c2cccc(O)c2O)c1	4	2	-22	-17	58*	2
CC1=C(Nc2ccc(C(=O)O)cc2)C(=O)c2ccccc2C1=O	3	2	16	-1	27	-1
O=C1c2ccccc2C(=O)c2[nH]c(=O)[nH]c21	-1	35	65*	36	55*	-1
COc1cc(/C=C/c2nc3ccccc3c(=O)[nH]2)cc(OC)c1OC	-1	15	-13	-3	-296	4
CCC(C)Nc1nc(N)c([N+](=O)[O-])c(Nc2ccccc2OC)n1 (stereo not drawn)	-17	-4	3	-6	22	1
CCOC(=O)Cn1c(=NC(=O)CSC(C)=O)sc2ccccc21	87*	5	4	6	1	-8
COc1ccc(C(=O)N2CCN(c3cccc(C)c3C)CC2)cc1S(=O)(=O)NC1CC1	/	1	-21	-5	1	0
O=C1C=C(Nc2cccnc2)c2ccccc2C1=O	/	/	/	/	91*	3
CCCCCCCNC(=O)C1(CC2CC(c3ccc(Cl)cc3)=NO2)CCNCC1 (stereo not drawn)	2	-11	0	-3	9	1
O=C(O)C1Nc2c(O)cc(Cl)c([N+](=O)[O-])c2C2C=CCC12 (stereo not drawn)	-5	8	-34	9	46*	15
CCOC(=O)N1CCN(Cc2cc(=O)oc3cc4c(cc23)CCC4)CC1	78*	-4	-6	3	-22	-4
CC(C)CNS(=O)(=O)c1ccc(CCC(=O)NCCc2ccccc2)cc1	-10	2	-6	4	8	1
Cc1csc(NC(=O)c2cccs2)n1	5	3	17	31	3	0
SMILES	Platelet DG rel	SENP8 block-1	SENP6 block	SENP7 inh	SENP8 block-2	SENP1 inh
Cc1cc(C)c(NC(=O)CSCc2c(C)noc2C)c(C)c1	/	6	7	3	8	1
N#C/C(=C(/O)c1ccco1)c1nc2ccccc2[nH]1	-3	0	31	-1	-48	-18
CCCOc1cccc(C(=O)Nc2cccc(NC(=O)c3ccco3)c2)c1	-3	-5	0	7	10	-5
Cc1cc(=O)[nH]c2ccc(S(=O)(=O)NC3CCCCC3)cc12	63*	-5	-2	-9	4	1
O=C1C(Cl)=C(NCCN2CCCCC2)C(=O)c2ccccc21	1	30	37	20	76*	1
CNC(=O)/C(C#N)=C/c1ccc(-c2nc3ccccc3s2)o1	?	-2	-3	64*	-422	-35
CCOC(=O)N1CCN(C2=C(NS(=O)(=O)c3ccc(NC(C)=O)cc3)C(=O)c3ccccc3C2=O)CC1	5	24	50	35	73*	1
